A selection: hits, their analogues and other compounds. The true share with any hit is near 4.3%.
NF-kB expr up – NF-kB expression increase, human neuronal cells | 1.6% of 190,000 active | AID 1239 | NF-kB reporter expression; stronger effect = higher value | fold change at 12.5 µM; in the data active = fold change above about 3.3
STAT1 act – STAT1 signaling activation; NIH 3T3 STAT1-luciferase reporter, IFN-gamma, luminescence; 100% = IFN-gamma alone, no compound; activation (% of control), % at 5.5 µM; 2.6% of 200,000 active; AID 932;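 active = activation above the screen-wide mean activation plus 3 SD, cut at about 130% in these data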;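 note: raw ratio to IFN-gamma control signal so 100% means no change and 0% no light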
FLuc act counter – firefly luciferase counter-screen for stimulation assays. P08659. 200,000 tested, under 10 active. activation factor at 10 µM. ATPlite luciferase biochemical, luminescence, 10 min; 0 = ATP-free wells, 1 = DMSO control;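 active = luciferase activation factor, scaled between plate controls, of at least 2 with compound at 10 µM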
Target sequence (P08659 whole entry, looked up): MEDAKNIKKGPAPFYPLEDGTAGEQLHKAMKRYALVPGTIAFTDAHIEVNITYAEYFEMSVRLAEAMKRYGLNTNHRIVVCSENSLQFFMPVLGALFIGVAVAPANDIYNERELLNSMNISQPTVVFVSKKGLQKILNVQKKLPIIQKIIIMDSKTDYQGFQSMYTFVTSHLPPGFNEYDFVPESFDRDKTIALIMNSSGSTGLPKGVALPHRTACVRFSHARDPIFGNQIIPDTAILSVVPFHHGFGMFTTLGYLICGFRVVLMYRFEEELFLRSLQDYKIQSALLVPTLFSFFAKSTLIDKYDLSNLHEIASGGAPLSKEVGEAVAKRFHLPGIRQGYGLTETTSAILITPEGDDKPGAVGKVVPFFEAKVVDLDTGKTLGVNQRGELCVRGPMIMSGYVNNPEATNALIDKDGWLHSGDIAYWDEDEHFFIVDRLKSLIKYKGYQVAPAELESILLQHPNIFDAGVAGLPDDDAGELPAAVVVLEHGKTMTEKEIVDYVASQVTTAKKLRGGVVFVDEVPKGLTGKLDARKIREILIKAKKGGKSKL
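Assay system: Luciferase/luciferin detection reagent, cell-free biochemical luciferase assay / Read-out: luciferase activation / Benchmarks: No-ATP low control, compound-free enzyme-plus-ATP high control / Medium: PBS buffer for ATP / Detection: luminescence measurement of luciferase light output / Schedule: 10 min at ambient temperature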
FLuc inh counter – inhibits firefly luciferase, flagging false hits in luciferase inhibition screens | AID 1006 | inhibition, % at 10 µM | 1.5% of 200,000 active | ATPLite firefly luciferase biochemical luminescence, 10 min | P08659;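 active = inhibition above about 50% when tested at 10 µM, limit read from the data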
APP 5'UTR act – activates APP 5'UTR luciferase reporter; SH-SY5Y APP 5'UTR luciferase reporter, luminescence; zero percent = DMSO vehicle wells; activation, % at 2 µM; 1% of 190,000 active;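 active = activation above a set limit, based on mean plus 3 SD of controls, cut at about 140% in these data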
Starred values were filed as active, the others as inactive; . = no result shown.

SMILES | NF-kB expr up | STAT1 act | FLuc act counter | FLuc inh counter | APP 5'UTR act
Cc1ccc(/C=C2\OC(=O)c3ccccc32)cc1 | 5.7* | 146* | 0.6 | 38 | 106
Cc1csc(Nc2cccc3ccccc23)n1 | 1.4 | 104 | 1.1 | -6 | 22
COc1ccccc1N1CCN(Cc2ccc(O)c3ncccc23)CC1 | 7.2* | 91 | 1 | -4 | -90
CN1CCC(N(C)C(=O)CCc2nc3ccccc3n2-c2ccccc2)CC1 | 1.1 | 103 | 1.1 | -8 | 63
N=C1C(c2nc3ccccc3s2)=C(O)CN1Cc1ccccc1 | 1.3 | 131* | 1 | -2 | 23
Cc1ccc(NC(=O)/C=C/c2ccc3c(c2)OCO3)cc1S(=O)(=O)N1CCOCC1 | 0.53 | 100 | 1 | -2 | -3
O=C(COc1ccc(Br)cc1CNC1CCCC1)Nc1ccccc1 | 0.83 | 97 | 1 | -2 | -3
Cc1ccc(NC(=O)/C=C/C(=O)O)c([N+](=O)[O-])c1 | 1.3 | 100 | 1 | -4 | 13
Cc1nc2scc(-c3ccco3)c2c(=O)n1/N=C/N(C)C | 1.1 | 98 | 1.1 | -9 | 5
COc1ccc(C2=NNC(=O)CC2)cc1 | 0.93 | 105 | 1 | -4 | 5
CC(=O)Nc1cccc(/C(C)=N/NC(=O)c2ccc3c(c2)OCO3)c1 | . | 118 | 0.2 | 75* | 66
CSc1nc2ccc3nc(NC(=O)c4ccccc4)sc3c2s1 | 1.9 | 139* | 1 | -3 | 18
Cc1cc2nc3c(=O)n(C4CCCCC4)c(=O)[nH]c3nc2cc1N | 1.5 | 116 | 0.9 | 11 | 44
Cc1cc2cc3c(cc2nc1SCC(=O)N1CCN(C(=O)c2ccco2)CC1)OCO3 | . | 99 | 1 | -4 | -15
COC(=O)c1ccc(-c2ccc(/C=N/N3C(=O)C4C5C=CC(CC5)C4C3=O)o2)cc1 (stereo unspecified) | 1.5 | 132* | 1 | 0 | 58
CC1=NC(C#N)=C(C#N)NC(C)(C)C1 | 1.1 | 99 | 1 | -4 | -4
C/C(=N\NC(=O)c1c[nH]c2ccccc12)c1ccc2c(c1)OCO2 | 0.84 | 135* | 0.8 | 18 | 10
O=C(CSc1nc(COc2ccccc2)nc2ccccc12)NC1CCCC1 | 1.2 | 100 | 1.1 | -7 | 19
Cc1cc(C)n(-c2ccc(Cl)c(Cl)c2)n1 | 1 | 107 | 1 | -4 | 6
CN=C1NN=C(c2cc(C)n(-c3ccc(Cl)cc3)c2C)CS1 | 0.97 | 108 | 0.5 | 47 | 42
CC(=O)Nc1ccc(C2NC(=O)c3ccccc3O2)cc1 (stereo unspecified) | 1.1 | 106 | 1.1 | -6 | -1
Nc1ccc(-c2nc3ccccc3[nH]2)cc1 | 2 | 121 | 0.6 | 42 | 58
O=C(N1CCN(c2ccccc2)CC1)C1(c2cccs2)CCOCC1 | 1 | 98 | 1 | -3 | 6
O=C(CN1C(=O)c2ccccc2S1(=O)=O)N1CCOCC1 | 1.2 | 105 | 1 | 1 | 29
c1ccc(CCc2nc3ccccc3[nH]2)cc1 | 1.9 | 119 | 0.8 | 24 | 58
SMILES | NF-kB expr up | STAT1 act | FLuc act counter | FLuc inh counter | APP 5'UTR act
COCCN(CCOC)S(=O)(=O)c1ccc(C(=O)Nc2sc3c(c2C(N)=O)CCCCC3)cc1 | 0.52 | 129* | 1.1 | -5 | 90
Cc1cccc(N2NC(=O)/C(=C/c3ccc(-c4ccc(Cl)c(C(=O)O)c4)o3)C2=O)c1 | 3.9* | 90 | 1 | 2 | 9
O=C(N/N=C/c1ccco1)c1ccncc1 | 0.98 | 98 | 1 | 1 | .
COc1ccc(OC)c(Cc2nnc(CCC(=O)N3CCCCC3)o2)c1 | 1.9 | 132* | 1 | -2 | 19
CN1CCN(c2ccccc2NC(=O)COc2ccc(Br)cc2)CC1 | 0.78 | 100 | 1 | -2 | 2
COc1ccc(NC(=O)Nc2ccc(Br)c(C)c2)cc1 | 1.5 | 145* | 1 | 0 | 61
Cc1cc(O)ccc1Nc1nc(-c2cccs2)cs1 | 7.2* | 121 | 0.2 | 78* | 148*
CCC(CC)c1nnc(NC(=O)C2COc3ccccc3O2)s1 (stereo unspecified) | 2 | 137* | 1 | 2 | 121
COc1cc(CCN2C(=O)c3cccc4cccc(c34)C2=O)c(S(=O)(=O)NCCCO)cc1OC | 0.76 | 104 | 0.9 | 14 | 0
O=C(Nc1cnc2ccccn2c1=O)c1ccc(Cl)cc1Cl | 1.7 | 63 | 0.3 | 75* | 153*
Cc1ccc(-n2c(C)cc(C(=O)COC(=O)c3ccc[nH]c3=O)c2C)cc1C | 1.2 | 109 | 0.4 | 65* | 14
CCOc1ccc(NC(=S)N(CC)Cc2ccccc2)cc1 | 1.4 | 108 | 1 | -2 | 9
Cc1cc(N2CCCCC2)n2ncc(-c3ccccc3)c2n1 | 1.2 | 111 | 0.3 | 67* | 217*
COC(=O)C(C)N1C(=O)S/C(=C\c2cc(C)n(-c3ccccn3)c2C)C1=O (stereo unspecified) | 2.9 | 125 | 0.4 | 56* | 109
O=C(O/N=C1\CCS(=O)(=O)c2sccc21)c1ccc(F)cc1 | 1.4 | 99 | 0.9 | 6 | 12
C/C(=N\Nc1cccc2cccnc12)c1ccccn1 | 0.97 | 61 | 0.1 | 87* | 272*
COC(=O)c1ccccc1OCCCOc1ccc(C=O)cc1OC | 1.2 | 134* | 1 | -4 | 91
O=C(NC(=S)N1CCOCC1)c1ccc([N+](=O)[O-])cc1 | 0.94 | 104 | 1 | 0 | 18
COc1ccc(/C=C/C(=O)c2cc3c(cc2N)OCO3)cc1 | 3.8* | 111 | 0.2 | 79* | 145*
O=C(N/N=C\CCc1ccccc1)c1ccco1 | 1.2 | 134* | 1.1 | -6 | 43
O=C(CC(SCCO)c1ccc2c(c1)OCO2)c1cccs1 (stereo unspecified) | 3.2 | 132* | 1 | 2 | 69
Cn1cc([N+](=O)[O-])c(C(=O)N(Cc2ccccc2)Cc2ccccc2)n1 | 1.2 | 104 | 1.1 | -6 | -2
Nc1nc(Nc2ccc(Cl)cc2)nc2ccccc12 | 6* | 78 | 0.1 | 93* | 115
COc1ccccc1OCCN1CSC(=S)N(C)C1 | 6.6* | 107 | 1 | -4 | -5
O=C(Nc1ccc(SC(F)F)cc1)c1ccc(F)cc1 | 4.7* | 137* | 0.8 | 20 | 107
C=CCn1c(C(C)NC(=O)c2cccc(C)c2)n[nH]c1=S (stereo unspecified) | 3.3* | 96 | 1 | -1 | 13
Cc1ccc(NC(=O)COC(=O)c2cc(C)nc3ccccc23)c([N+](=O)[O-])c1 | 1.2 | 92 | 1.1 | -8 | -6
Cc1ccc([N+](=O)[O-])cc1-c1ccc(/C=C(\C#N)c2[nH]nc(N)c2C#N)o1 | 1.4 | 140* | 1.1 | -5 | 42
CCOCCCNC(=O)C(c1ccc(OC)cc1)N(Cc1cccs1)C(=O)c1ccccn1 (stereo unspecified) | 1.7 | 101 | 1 | -1 | 2
